Measured values pooled from the literature.
Values after ≈ are worked out from the molar mass of the structure shown.

Structure (SMILES) | organism | assay | test system | conditions | endpoint | value
COC(=O)c1cc(-c2cccc(NC(=S)Nc3ccc(C)cc3)c2)on1 | Mycobacteroides chelonae | microbial growth, broth dilution | ATCC35752 | 48 h | MIC | > 64 µg/mL
Cc1cc(Cc2ccccc2)n(O)c(=O)c1 | Candida albicans | microbial growth | ATCC90028 |  | MIC80 | 1.2 µM (≈ 0.258 µg/mL)
O=c1c2ccccc2[se]n1-c1ccccc1 | Trypanosoma brucei | parasite growth |  | blood stage | EC50 | 2.97 µM
O=c1c2ccccc2nc(/C=C/c2ccc(F)cc2)n1-c1cccc(O)c1 | Enterococcus faecium | microbial growth, broth dilution | NCTC7171 |  | MIC | 128 µg/mL (≈ 357 µM)
CC(=O)Oc1cccc2c1[nH]c1c(C3=C[C@@]4(OC(C)=O)CC/C=C\CCCCN5CC[C@@H]3[C@]3(C[C@@H]6/C=C\CCCCN6[C@H]34)C5)nccc12 | Mycobacterium intracellulare | microbial killing |  |  | MBC | > 20 µg/mL
COC(=O)c1cc(-c2cccc(NC(=S)Nc3cccc(Br)c3)c2)on1 | Mycobacteroides chelonae | microbial growth, broth dilution | ATCC35752 | 48 h | MIC | > 64 µg/mL
N#Cc1ccc(/C=C/c2nc3ccccc3c(=O)n2-c2cccc([N+](=O)[O-])c2)cc1 | Enterococcus faecium | microbial growth, broth dilution | NCTC7171 |  | MIC | > 128 µg/mL
CCC(=O)N1CCN(c2ccc(-n3c(=O)ccc4cnc5ccc(-c6cnc7ccccc7c6)cc5c43)cc2C(F)(F)F)CC1 | Plasmodium berghei | parasite growth, luciferase | human | liver stage | IC50 | 0.41 µM
CN(C)C(=O)/C(C#N)=C/c1ccc(-c2nc3cnc4[nH]ccc4c3n2C2CCCCC2)o1 | Murine coronavirus | viral replication |  | 1 µM, 10 h | inhibition | 36%
CCOC(=O)c1cc(-c2cccc(NC(=O)Nc3ccc(Cl)c(Cl)c3)c2)on1 | Mycobacteroides chelonae | microbial growth, broth dilution | ATCC35752 | 48 h | MIC | > 64 µg/mL
Nc1cccc(-n2c(/C=C/c3ccc(F)cc3)nc3ccccc3c2=O)c1 | Enterococcus faecium | microbial growth, broth dilution | NCTC7171 |  | MIC | 128 µg/mL (≈ 358 µM)
Cc1nc(N)sc1-c1ccnc(Nc2ccc(N3CCOCC3)cc2)n1 | Plasmodium berghei | parasite growth, luciferase | human | liver stage | IC50 | 0.46 µM
CCCCCOc1ccc(-c2cc(-c3ccc(C(=O)N[C@H]4C[C@@H](O)[C@@H](O)NC(=O)[C@@H]5[C@@H](O)[C@@H](C)CN5C(=O)[C@H]([C@H](O)CC(N)=O)NC(=O)[C@H]([C@H](O)[C@@H](O)c5ccc(O)c(OS(=O)(=O)O)c5)NC(=O)[C@@H]5C[C@@H](O)CN5C(=O)[C@H]([C@@H](C)O)NC4=O)cc3)no2)cc1 | Candida albicans | biofilm formation |  | 16 µg/mL | inhibition | 47%
Cc1ccc(/C=C/c2nc3ccccc3c(=O)n2-c2cccc(O)c2)cc1 | Enterococcus faecium | microbial growth, broth dilution | NCTC7171 |  | MIC | > 128 µg/mL
COC(=O)c1cc(-c2cccc(NC(=O)Nc3ccc(Cl)cc3Cl)c2)on1 | Mycobacteroides chelonae | microbial growth, broth dilution | ATCC35752 | 48 h | MIC | > 64 µg/mL
O=c1c2ccccc2nc(/C=C/c2ccc3c(c2)OCO3)n1-c1cccc(O)c1 | Enterococcus faecium | microbial growth, broth dilution | NCTC7171 |  | MIC | > 128 µg/mL
COC(=O)c1cc(-c2cccc(NC(=S)Nc3ccc(C#N)cc3)c2)on1 | Mycobacteroides chelonae | microbial growth, broth dilution | ATCC35752 | 48 h | MIC | 64 µg/mL (≈ 169 µM)
COc1cccc(Cc2cc(C)cc(=O)n2O)c1 | Candida albicans | microbial growth | ATCC90028 |  | MIC80 | 2.3 µM (≈ 0.564 µg/mL)
COC(=O)c1cc(-c2cccc(NC(=S)Nc3ccc(Cl)cc3)c2)on1 | Mycobacteroides chelonae | microbial growth, broth dilution | ATCC35752 | 48 h | MIC | > 64 µg/mL
Nc1ccc(/C=C/c2nc3ccccc3c(=O)n2-c2cccc(O)c2)cc1 | Enterococcus faecium | microbial growth, broth dilution | NCTC7171 |  | MIC | > 128 µg/mL
